The array DNA melting data of Ke et al. (doi:10.1101/2024.01.08.574731)

Experiments:
[1] = folding enthalpy; higher = less favourable; fluorescence melt of hairpins on a sequencing array, two-state fit; conditions: sodium 0.088 M
Procedure, shortened: (§1)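 Library hairpins on a sequenced MiSeq flow cell carried annealed Cy3 and quencher oligos, and their Cy3 fluorescence was imaged in 50 mM Na-HEPES pH 8.0 with 25 mM NaCl, in 2.5 °C steps up to 60 °C. Signals were normalised to Cy3 before quenching and to control constructs. Melting temperature and folding enthalpy were obtained from bootstrapped two-state fits, combined by inverse-variance weighting across four replicates, and the fitted temperatures were then raised by 9.35 °C to match UV melts.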

[2] = melting temperature; fluorescence melt of hairpins on a sequencing array, two-state fit, raised by 9.35 °C to match UV melts; conditions: sodium 0.088 M
Procedure, shortened: as §1

Sequence	folding enthalpy [1] [kcal/mol]	Tm [2] [°C]
GGGTTCGAAAGAACTCCC ((((((....)))..)))	-13.5	46.5
GGGTTCGAAAGAAGCCCC ((((((....)))..)))	-20.9	55.3
GGGTTTACGAAAGTACCC (((..(((....))))))	-24.2	41.2
GGGTTTCGAAAGAACCC (((.(((....))))))	-38	51.2
GGGTTTGCGAAAGCACCC (((..(((....))))))	-18.9	47.3
GGGTTTGGAAACAAACCC (((((((....)))))))	-39.6	66.8
GGGTTTGGAAACAAGTCC ((..(((....)))..))	-22.3	30.4
GGGTTTGGAAACAGACCC ((((.((....)).))))	-39.9	48.8
GGGTTTGGAAACAGATCC ((.(.((....)).).))	-13	29.9
GGGTTTGGAAACGAACCC (((((.(....).)))))	-59.2	52.3
GGGTTTGGAAACGAACTC (.(((.(....).))).)	-24	32.4
GGTAAAACGAAAGTTACC (((..(((....))))))	-19.1	37.3
GGTAAACGAAAGTTAACC (((.(((....))).)))	-30.5	43.2
GGTAAAGCGAAAGCTACC (((..(((....))))))	-19	44.8
GGTAAAGGAAACCTTACC (((((.(....).)))))	-22	35.5
GGTAAAGGAAACTTTACC (((((((....)))))))	-47.8	52.1
GGTAACGAAAGTTCAACC ((((((....)))..)))	-11	27.7
GGTAACGAAAGTTGACC ((((((....))).)))	-20.6	39.2
GGTAACGAAAGTTGTACC ((((((....)))..)))	-17.5	34.8
GGTAACGCGAAAGCGACC (((..(((....))))))	-14.1	40.9
GGTAACGGAAACATTACC (((((.(....).)))))	-21.2	31.5
GGTAACGGAAACGCTACC ((((.((....)).))))	-29.7	43.7
GGTAAGAAATTACC (((((....)))))	-16	34.3

Sequence	folding enthalpy [1] [kcal/mol]	Tm [2] [°C]
GGTAAGCGAAAGCTACC (((.(((....))))))	-26.7	55
GGTAAGGGAAACCTCACC (((.(((....))).)))	-21.9	34.7
GGTAATCGAAAGATGACC (((.(((....))).)))	-33.9	47.5
GGTAATGGAAACACTACC ((((.((....)).))))	-15.4	30.1
GGTACCGAAAGGTAAACC ((((((....)))..)))	-16.2	40.5
GGTACCGAAAGGTACACC ((((((....)))..)))	-9.32	51.7
GGTACCGAAAGGTTAACC ((((((....)))..)))	-17.3	38.6
GGTACCGAAAGGTTCACC ((((((....)))..)))	-13.6	34.4
GGTACCGGAAACGGCACC (((.(((....))).)))	-29.9	52.5
GGTACGGGAAACCATACC ((((.((....)).))))	-28.2	36.7
GGTACGGGAAACCGCACC (((.(((....))).)))	-28.6	50.5
GGTAGACGAAAGTCAACC (((.(((....))).)))	-26.3	51.5
GGTAGACGAAAGTCACC (((.(((....))))))	-23.6	50.8
GGTAGACGAAAGTCGACC (((.(((....))).)))	-39.1	58.1
GGTAGATCGAAAGATACC (((..(((....))))))	-19	33.1
GGTAGCCGAAAGGCACC (((.(((....))))))	-18.7	57.5
GGTAGCGAAAGCTAGACC ((((((....)))..)))	-14.3	40.1
GGTAGCGAAAGCTCACC ((((((....))).)))	-16.8	48.2
GGTAGCGAAAGCTCGACC ((((((....)))..)))	-15.1	34.6
GGTAGCGAAAGCTTCACC ((((((....)))..)))	-13.8	34.4
GGTAGCTCGAAAGAGACC (((..(((....))))))	-11.7	28.3
GGTAGGCGAAAGCCCACC (((.(((....))).)))	-17.1	51.9
GGTAGGGAAACCTACC ((((((....))))))	-38.5	54.6

Sequence	folding enthalpy [1] [kcal/mol]	Tm [2] [°C]
GGTAGGGGAAACCCTGCC ((.((((....)))).))	-39.5	53.6
GGTAGTCGAAAGACCACC (((.(((....))).)))	-24.7	45.7
GGTATAGAAATATACC ((((((....))))))	-26.4	41.9
GGTATAGGAAACTATATC (.(((((....))))).)	-17.1	31.2
GGTATAGGAAACTATGCC ((.((((....)))).))	-33.1	43.2
GGTATCGAAAGATAAACC ((((((....)))..)))	-18.4	30.4
GGTATCGAAAGATCGACC ((((((....)))..)))	-16.9	27.8
GGTATCGAAAGATGTACC ((((((....)))..)))	-23.2	32.5
GGTATCTCGAAAGAGACC (((..(((....))))))	-21.1	35.2
GGTATGGAAACATACC ((((((....))))))	-41.9	53.4
GGTATGGGAAACCATACC (((((((....)))))))	-45.3	58
GGTATGGGAAACTATACC (((((.(....).)))))	-26.6	41.4
GGTATGTCGAAAGACACC (((..(((....))))))	-12.1	34.8
GGTATTCGAAAGAAGACC (((.(((....))).)))	-43.2	50.8
GGTCAACGAAAGTTCACC (((.(((....))).)))	-22.3	35.1
GGTCAAGAAATTGACC ((((((....))))))	-41.4	52.7
GGTCAAGGAAACTCGACC ((((.((....)).))))	-26.6	40.8
GGTCAAGGAAACTTGACC (((((((....)))))))	-43	63.5
GGTCAATCGAAAGATACC (((..(((....))))))	-13.3	26.9
GGTCACCGAAAGGTCACC (((.(((....))).)))	-25.6	43.9
GGTCACGAAAGTGATACC ((((((....)))..)))	-11.7	44.7
GGTCACGAAAGTGGCACC ((((((....)))..)))	-11.7	47.6
GGTCACGAAAGTGGGACC ((((((....)))..)))	-23.4	48

Sequence	folding enthalpy [1] [kcal/mol]	Tm [2] [°C]
GGTCACGGAAACGTGGTC (..((((....))))..)	-16.8	39.6
GGTCAGGGAAACCTGACC (((((((....)))))))	-36.6	67.2
GGTCATGAAAATGACC ((((((....))))))	-38	59.5
GGTCATGCGAAAGCAACC (((..(((....))))))	-8.01	27
GGTCCACGAAAGTGACC (((.(((....))))))	-24.4	52.5
GGTCCACGAAAGTGTACC (((.(((....))).)))	-21.7	50
GGTCCCCGAAAGGGCACC (((.(((....))).)))	-19.3	49
GGTCCCGAAAGGGCAACC ((((((....)))..)))	-12.4	38.4
GGTCCCGAAAGGGCCACC ((((((....)))..)))	-11.7	55
GGTCCCGAAAGGGTACC ((((((....))).)))	-23.4	55.5
GGTCCCGGAAACGGGATC (.(((((....))))).)	-24.2	57.1
GGTCCCTCGAAAGAGACC (((..(((....))))))	-17.1	34.8
GGTCCGCGAAAGCGCACC (((.(((....))).)))	-20.9	48.3
GGTCCGGGAAACCGAACC (((.(((....))).)))	-29.1	46.8
GGTCCGGGAAACTGGGCC ((.((.(....).)).))	-35.4	51.7
GGTCCTGGAAACAGGACC (((((((....)))))))	-30.9	69.3
GGTCCTGGAAACAGGGTC (..((((....))))..)	-16.1	37.8
GGTCGAGGAAACTTGACC ((((.((....)).))))	-32	51.9
GGTCGCCGAAAGGCACC (((.(((....))))))	-12.6	55.3
GGTCGCGAAAGCGAGACC ((((((....)))..)))	-13.5	51.6
GGTCGCGAAAGCGCTACC ((((((....)))..)))	-13	36.7
GGTCGCGAAAGCGTAACC ((((((....)))..)))	-15	47.2
